Data published in PMC10100021 (Chemistry, an Asian Journal, 2022).
Like-named read-outs stand apart in the source and are kept apart here.

Legend:
CYP199A4 [1] = biological target: T1, CYP199A4 (Rhodopseudomonas palustris, UniProt Q2IU02); details: WT CYP199A4, cited from earlier work; for shift to the high‐spin form of ferric CYP199A4: ref 9c, 14, 17; for HS (%), change in the heme spin state from low‐spin to high‐spin upon addition of substrate: reported previously
T1 sequence (Q2IU02 1-410): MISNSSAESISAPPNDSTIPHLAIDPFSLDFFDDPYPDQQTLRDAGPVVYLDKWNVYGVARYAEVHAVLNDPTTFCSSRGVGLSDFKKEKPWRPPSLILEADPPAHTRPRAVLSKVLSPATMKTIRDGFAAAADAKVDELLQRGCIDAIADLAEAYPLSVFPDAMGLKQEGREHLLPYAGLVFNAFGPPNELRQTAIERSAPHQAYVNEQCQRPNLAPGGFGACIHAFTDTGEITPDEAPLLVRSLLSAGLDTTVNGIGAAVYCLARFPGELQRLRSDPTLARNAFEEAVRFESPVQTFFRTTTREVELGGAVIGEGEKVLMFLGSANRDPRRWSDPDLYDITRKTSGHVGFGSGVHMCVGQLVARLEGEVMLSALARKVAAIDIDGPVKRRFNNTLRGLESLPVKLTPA

CYP199A4 [2] = biological target: T1, CYP199A4; details: WT CYP199A4; reported previously; cited from earlier work
CYP199A4 [3] = biological target: T1, CYP199A4; details: WT CYP199A4; reported previously; cited from earlier work; remark: listed apart in the source
CYP199A4 [4] = biological target: T1, CYP199A4; assay: Spin state shift; format: binding, Rhodopseudomonas palustris HaA2; details: WT CYP199A4, 50 mM Tris pH 7.4
Procedure, shortened: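 UV-visible spectra of CYP199A4 recorded at 30±0.5 °C after substrate addition. Percentage shift from low-spin to high-spin heme estimated to approximately ±5% by a previously described method.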

CYP199A4 [5] = biological target: T1, CYP199A4; assay: Dissociation constant determination by substrate binding titration; design: species or system Rhodopseudomonas palustris HaA2; details: WT CYP199A4, 50 mM Tris pH 7.4
Procedure, shortened: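 CYP199A4 at 0.5–1.5 μM in 50 mM Tris, pH 7.4, held at 30 °C. Substrate titrated in from 1, 10 or 100 mM ethanol stocks. Soret band peak-to-trough absorbance difference recorded over 700–250 nm. Percentage high-spin shift estimated to about ±5%. Kd fitted from the ΔA titration data.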

CYP199A4 [6] = biological target: T1, CYP199A4; assay: In vitro NADH oxidation activity assay; format: biochemical, Rhodopseudomonas palustris HaA2; details: for PFR (product formation rate): HaPuR:HaPux:CYP199A4 1:10:1, 0.5 μM CYP, 50 mM Tris pH 7.4; for Coupling (percentage of NADH utilized for the formation of products): WT CYP199A4
Procedure, shortened: (§1)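 Turnover run at 30 °C in oxygenated 50 mM Tris, pH 7.4, with 5 μM HaPux, 0.5 μM HaPuR and 0.5 μM CYP199A4 (WT or F298V). Started with substrate at 1 mM final. Product formation rate and coupling from quantified products. H2O2 by HRP/phenol/4-aminoantipyrine assay. Mean ±S.D., n≥3.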

CYP199A4 [7] = biological target: T1, CYP199A4; assay: Product distribution of enzyme-catalyzed oxidation by HPLC / GC-MS; format: biochemical, Rhodopseudomonas palustris HaA2
Procedure, shortened: (§2)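 Products of in vitro turnovers quantified by HPLC against product-standard calibrations. Sample: 132 μL reaction mix plus 2 μL of 10 mM 9-hydroxyfluorene in ethanol as internal standard (diphenylmethane for the isopropyl substrate), then 66 μL acetonitrile. Standards made by whole-cell E. coli oxidation or borohydride reduction, or estimated from the closest analogue. Derivatized samples identified by GC-MS on a DB-5 column.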

F298V mutant of CYP199A4 [8] = assay: Spin state shift assay with F298V mutant; format: binding, Rhodopseudomonas palustris HaA2
F298V mutant of CYP199A4 [9] = assay: In vitro NADH oxidation activity assay with F298V mutant; format: biochemical, Rhodopseudomonas palustris HaA2
Procedure, shortened: as §1

F298V mutant of CYP199A4 [10] = assay: Product distribution of oxidation by F298V mutant; format: biochemical, Rhodopseudomonas palustris HaA2
Procedure, shortened: as §2

CYP199A4 [11] = biological target: T1, CYP199A4; assay: Hydrogen peroxide uncoupling, HRP/phenol/4-aminoantipyrine assay; format: biochemical, Rhodopseudomonas palustris HaA2; details: WT CYP199A4, HRP assay
Procedure, shortened: as §1

[12] = WT CYP199A4, min^−1 abbreviates nmol.nmol‐CYP^−1.min^−1
[13] = listed as 4‐n‐propylbenzoic acid

SMILES | shift to the high‐spin form of ferric CYP199A4 (CYP199A4 [1]) [%] | HS (%), change in the heme spin state from low‐spin to high‐spin upon addition of substrate (CYP199A4 [1]) [%] | Coupling (percentage of NADH utilized for the formation of products) (CYP199A4 [3]) [%] | NADH (frequency of NADH oxidation) (CYP199A4 [3]) [nmol.nmol‐CYP^−1.min^−1] | PFR (product formation rate) (CYP199A4 [3]) [nmol.nmol‐CYP^−1.min^−1] | HS (%), change in the heme spin state from low‐spin to high‐spin upon addition of substrate (CYP199A4 [4]) [%] | Kd (CYP199A4 [5]) [nM] | PFR (product formation rate) (CYP199A4 [6]) [nmol.nmol‐CYP^−1.min^−1] | Coupling (percentage of NADH utilized for the formation of products) (CYP199A4 [6]) [%] | product formation rate (CYP199A4 [6]; [12]) [min⁻¹] | epoxide further oxidation product, share of total products (CYP199A4 [7]; WT CYP199A4, in vitro turnover) [%] | further results
CC(C)c1ccc(C(=O)O)cc1 [4‐isopropylBA, 4‐isopropylbenzoic acid] | ≥ 95 | ≥95 | 68±1 | 325±36 | 221±27 | – | – | – | – | – | – | Kd (CYP199A4 [2]): 290 ± 10 nM
CCCCCCCc1ccc(C(=O)O)cc1 [4‐n‐heptylBA, 4‐n‐heptylbenzoic acid] | – | – | – | – | – | ≥95 | 160 ± 30 | 147±12 | 53±2 | 147 | 3 | Coupling (percentage of NADH utilized for the formation of products) (CYP199A4 [6]; listed as 4‐n‐heptylbenzoic acid): 53%
CC(C)(C)c1ccc(C(=O)O)cc1 [4‐t‐butylBA, 4‐t‐butylbenzoic acid] | ≥ 95 | ≥95 | 100±13 | 227±4 | 227±32 | – | – | – | – | – | – | –
CCc1ccc(C(=O)O)cc1 [4‐ethylBA, 4‐ethylbenzoic acid] | ≥ 95 | ≥95 | 64±4 | 812±7 | 525±88 | – | – | – | – | – | – | Kd (CYP199A4 [2]): 340 ± 20 nM
CCCc1ccc(C(=O)O)cc1 [4‐n‐propylBA, 4‐n‐propylbenzoic acid] | – | – | – | – | – | ≥95 | 540 ± 20 | 594±72 | 86±8 | – | 12 | HS (%), change in the heme spin state from low‐spin to high‐spin upon addition of substrate (CYP199A4 [4]; [13]): ≥ 95%; Coupling (percentage of NADH utilized for the formation of products) (CYP199A4 [6]; [13]): 86%; shift to the high‐spin form (F298V mutant of CYP199A4 [8]): ≥ 95%; NADH oxidation rate (F298V mutant of CYP199A4 [9]): 378 ± 5 min⁻¹; coupling efficiency (F298V mutant of CYP199A4 [9]): 71%; Cβ hydroxylation product 4‐(2‐hydroxypropyl)benzoic acid (F298V mutant of CYP199A4 [10]): almost none; metabolites arising from initial desaturation, share of total products (F298V mutant of CYP199A4 [10]): 73%
CCCCc1ccc(C(=O)O)cc1 [4‐n‐butylBA, 4‐n‐butylbenzoic acid] | – | – | – | – | – | 90 | 390 ± 40 | 67±3 | 40±1 | 67 | 2 | unidentified minor product, share of total products (CYP199A4 [7]; WT CYP199A4, HPLC): < 2%; Cα–Cβ desaturation alkene product, share of total products (CYP199A4 [7]; WT CYP199A4, in vitro turnover): 50%; Cβ hydroxylation product, share of total products (CYP199A4 [7]; WT CYP199A4, in vitro turnover): did not generate any detectable product
O=C(O)c1ccc(C2CC2)cc1 [4‐cyclopropylBA, 4‐cyclopropylbenzoic acid] | – | – | – | – | – | ≥95 | 280 ± 20 | 170±22 | 45±5 | 170 | – | HS (%), change in the heme spin state from low‐spin to high‐spin upon addition of substrate (CYP199A4 [4]; listed as 4‐cyclopropylbenzoic acid): ≥ 95%; NADH oxidation rate (CYP199A4 [6]; [12]): 383 min⁻¹; Cα–Cβ desaturation alkene product, share of total products (CYP199A4 [7]; WT CYP199A4, in vitro turnover): No desaturation was observed; hydrogen peroxide uncoupling (CYP199A4 [11]): ≤ 2%
CC(C)Cc1ccc(C(=O)O)cc1 [4‐isobutylBA, 4‐isobutylbenzoic acid] | – | – | – | – | – | >95 | 590 ± 30 | 146±21 | 41±5 | 146 | – | –
